ChEMBL document CHEMBL1150387, “Development and experimental validation of a docking strategy for the generation of kinase-targeted libraries” (J Med Chem, 2008)

Legend:
[1] = target: Serine/threonine-protein kinase Chk2 (Homo sapiens) (UniProt O96017); assay: Inhibition of CHK2 at 10 uM by HTRF assay relative to control
Outline: (§1)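 HTRF kinase assay, one panel of kinases. Inhibitor stock 50 µM in 100% DMSO; tested at 10 µM. ATP and substrate at final levels near Km. Final buffer: 50 mM Hepes/NaOH pH 7.4, 40 µM Na3VO4, 0.005% Tween-20, 1 mM DTT, MnCl2 or MgCl2 at kinase-dependent levels. Started by adding ATP/substrate. Reaction run at room temperature, time varied by kinase. Detection mix in 50 mM Hepes pH 7.4, 0.1% BSA, 150 mM KF, incubated ≥1 h at room temperature. Activity expressed as % of uninhibited control; n=2.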

[2] = target: MAP kinase-activated protein kinase 2 (Homo sapiens) (UniProt P49137); assay: Inhibition of MAPKAPK2 at 10 uM by HTRF assay relative to control; outline: as §1
[3] = target: Receptor-type tyrosine-protein kinase FLT3 (Homo sapiens) (UniProt P36888); assay: Inhibition of FLT3 at 10 uM by HTRF assay relative to control; outline: as §1
[4] = target: Protein kinase C gamma type (Homo sapiens) (UniProt P05129); assay: Inhibition of PKCgamma at 10 uM by HTRF assay relative to control; outline: as §1
[5] = target: Mitogen-activated protein kinase 9 (Homo sapiens) (UniProt P45984); assay: Inhibition of JNK2 at 10 uM by HTRF assay relative to control; outline: as §1
[6] = target: Vascular endothelial growth factor receptor 1 (Homo sapiens) (UniProt P17948); assay: Inhibition of FLT1 at 10 uM by HTRF assay relative to control; outline: as §1
[7] = target: Ribosomal protein S6 kinase alpha-3 (Homo sapiens) (UniProt P51812); assay: Inhibition of RSK2 at 10 uM by HTRF assay relative to control; outline: as §1
[8] = target: T1, Tyrosine-protein kinase JAK3 (Homo sapiens) (UniProt P52333); assay: Inhibition of JAK3 at 10 uM by HTRF assay relative to control; outline: as §1
T1 sequence (whole entry): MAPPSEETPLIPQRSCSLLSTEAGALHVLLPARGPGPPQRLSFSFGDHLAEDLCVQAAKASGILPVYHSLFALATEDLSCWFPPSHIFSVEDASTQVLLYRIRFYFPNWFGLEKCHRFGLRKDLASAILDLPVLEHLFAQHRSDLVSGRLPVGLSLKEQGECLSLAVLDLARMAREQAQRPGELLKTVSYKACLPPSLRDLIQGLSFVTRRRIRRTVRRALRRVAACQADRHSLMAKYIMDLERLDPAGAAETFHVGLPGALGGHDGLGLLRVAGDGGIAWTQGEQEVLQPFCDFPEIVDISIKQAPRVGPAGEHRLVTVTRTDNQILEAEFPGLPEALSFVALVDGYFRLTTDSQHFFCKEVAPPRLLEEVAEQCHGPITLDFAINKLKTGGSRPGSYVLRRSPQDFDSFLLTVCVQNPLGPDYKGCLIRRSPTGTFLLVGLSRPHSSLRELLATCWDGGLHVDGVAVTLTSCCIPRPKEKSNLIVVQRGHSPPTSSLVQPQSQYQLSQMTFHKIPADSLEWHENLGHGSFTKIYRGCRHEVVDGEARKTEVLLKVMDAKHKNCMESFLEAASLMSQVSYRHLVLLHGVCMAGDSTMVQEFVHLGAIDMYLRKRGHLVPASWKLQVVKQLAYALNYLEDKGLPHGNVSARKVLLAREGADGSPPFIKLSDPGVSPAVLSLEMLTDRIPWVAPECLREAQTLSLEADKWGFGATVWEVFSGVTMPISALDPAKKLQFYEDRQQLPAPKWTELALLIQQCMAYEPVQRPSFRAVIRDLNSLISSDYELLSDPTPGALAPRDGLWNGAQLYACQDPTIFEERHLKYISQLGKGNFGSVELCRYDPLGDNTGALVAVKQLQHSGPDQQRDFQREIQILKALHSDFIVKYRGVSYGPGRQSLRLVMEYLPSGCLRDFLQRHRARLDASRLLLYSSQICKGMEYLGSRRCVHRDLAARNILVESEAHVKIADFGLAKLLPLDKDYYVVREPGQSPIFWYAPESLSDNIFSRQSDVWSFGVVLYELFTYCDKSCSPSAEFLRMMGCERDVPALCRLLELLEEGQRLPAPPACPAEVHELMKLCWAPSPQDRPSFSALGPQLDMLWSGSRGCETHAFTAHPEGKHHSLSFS

[9] = target: T2, Calcium/calmodulin-dependent protein kinase type IV (Homo sapiens) (UniProt Q16566); assay: Inhibition of CaMK4 at 10 uM by HTRF assay relative to control; outline: as §1
T2 sequence (whole entry): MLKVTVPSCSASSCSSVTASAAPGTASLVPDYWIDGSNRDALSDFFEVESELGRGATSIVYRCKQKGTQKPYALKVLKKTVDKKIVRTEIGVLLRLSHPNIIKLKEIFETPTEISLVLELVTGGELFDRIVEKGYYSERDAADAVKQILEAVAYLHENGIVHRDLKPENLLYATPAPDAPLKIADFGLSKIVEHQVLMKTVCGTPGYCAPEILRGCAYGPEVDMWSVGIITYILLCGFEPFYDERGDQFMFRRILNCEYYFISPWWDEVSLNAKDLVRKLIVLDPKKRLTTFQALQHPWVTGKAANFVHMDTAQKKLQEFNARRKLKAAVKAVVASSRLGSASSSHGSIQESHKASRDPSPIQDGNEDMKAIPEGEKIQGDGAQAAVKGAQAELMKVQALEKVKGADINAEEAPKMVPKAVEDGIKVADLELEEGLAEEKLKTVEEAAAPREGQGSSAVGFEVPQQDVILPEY

[10] = target: Fibroblast growth factor receptor 1 (Homo sapiens) (UniProt P11362); assay: Inhibition of FGFR1 at 10 uM by HTRF assay relative to control; outline: as §1
[11] = target: Protein kinase C alpha type (Homo sapiens) (UniProt P17252); assay: Inhibition of PKCalpha at 10 uM by HTRF assay relative to control; outline: as §1
[12] = target: Cyclin-dependent kinase 2 (Homo sapiens) (UniProt P24941); assay: Inhibition of CDK2 at 10 uM by HTRF assay relative to control; outline: as §1
[13] = target: High affinity nerve growth factor receptor (Homo sapiens) (UniProt P04629); assay: Inhibition of TrkA at 10 uM by HTRF assay relative to control; outline: as §1
[14] = target: Ribosomal protein S6 kinase beta-1 (Homo sapiens) (UniProt P23443); assay: Inhibition of p70S6K at 10 uM by HTRF assay relative to control; outline: as §1
[15] = target: Tyrosine-protein kinase Fes/Fps (Homo sapiens) (UniProt P07332); assay: Inhibition of FES at 10 uM by HTRF assay relative to control; outline: as §1
[16] = target: Calcium/calmodulin-dependent protein kinase type II subunit alpha (Homo sapiens) (UniProt Q9UQM7); assay: Inhibition of CaMK2alpha at 10 uM by HTRF assay relative to control; outline: as §1
[17] = target: Mitogen-activated protein kinase 1 (Homo sapiens) (UniProt P28482); assay: Inhibition of ERK2 at 10 uM by HTRF assay relative to control; outline: as §1
Sequence of Mitogen-activated protein kinase 1 (Homo sapiens) (P28482 whole entry): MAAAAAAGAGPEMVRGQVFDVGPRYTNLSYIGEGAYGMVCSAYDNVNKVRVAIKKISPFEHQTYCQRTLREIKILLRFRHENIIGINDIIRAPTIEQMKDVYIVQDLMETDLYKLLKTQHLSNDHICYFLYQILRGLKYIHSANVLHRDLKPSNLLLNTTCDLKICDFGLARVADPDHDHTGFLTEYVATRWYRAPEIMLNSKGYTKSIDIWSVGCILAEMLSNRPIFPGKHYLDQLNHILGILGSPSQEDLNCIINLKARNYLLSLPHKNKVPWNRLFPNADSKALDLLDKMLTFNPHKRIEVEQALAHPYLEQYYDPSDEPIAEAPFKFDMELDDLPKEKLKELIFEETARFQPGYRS

Sequence of Mitogen-activated protein kinase 9 (Homo sapiens) (P45984 whole entry, looked up): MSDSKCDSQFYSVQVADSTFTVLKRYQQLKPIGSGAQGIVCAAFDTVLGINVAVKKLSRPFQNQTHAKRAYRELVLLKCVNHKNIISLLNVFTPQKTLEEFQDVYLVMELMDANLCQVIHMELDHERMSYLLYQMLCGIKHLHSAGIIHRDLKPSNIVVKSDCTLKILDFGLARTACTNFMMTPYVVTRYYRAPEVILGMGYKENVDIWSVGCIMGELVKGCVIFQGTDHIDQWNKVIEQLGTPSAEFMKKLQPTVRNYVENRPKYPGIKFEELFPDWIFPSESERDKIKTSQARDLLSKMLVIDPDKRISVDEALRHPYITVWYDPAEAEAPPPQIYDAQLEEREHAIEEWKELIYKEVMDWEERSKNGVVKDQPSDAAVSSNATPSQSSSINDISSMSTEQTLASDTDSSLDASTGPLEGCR
Sequence of Tyrosine-protein kinase Fes/Fps (Homo sapiens) (P07332 whole entry): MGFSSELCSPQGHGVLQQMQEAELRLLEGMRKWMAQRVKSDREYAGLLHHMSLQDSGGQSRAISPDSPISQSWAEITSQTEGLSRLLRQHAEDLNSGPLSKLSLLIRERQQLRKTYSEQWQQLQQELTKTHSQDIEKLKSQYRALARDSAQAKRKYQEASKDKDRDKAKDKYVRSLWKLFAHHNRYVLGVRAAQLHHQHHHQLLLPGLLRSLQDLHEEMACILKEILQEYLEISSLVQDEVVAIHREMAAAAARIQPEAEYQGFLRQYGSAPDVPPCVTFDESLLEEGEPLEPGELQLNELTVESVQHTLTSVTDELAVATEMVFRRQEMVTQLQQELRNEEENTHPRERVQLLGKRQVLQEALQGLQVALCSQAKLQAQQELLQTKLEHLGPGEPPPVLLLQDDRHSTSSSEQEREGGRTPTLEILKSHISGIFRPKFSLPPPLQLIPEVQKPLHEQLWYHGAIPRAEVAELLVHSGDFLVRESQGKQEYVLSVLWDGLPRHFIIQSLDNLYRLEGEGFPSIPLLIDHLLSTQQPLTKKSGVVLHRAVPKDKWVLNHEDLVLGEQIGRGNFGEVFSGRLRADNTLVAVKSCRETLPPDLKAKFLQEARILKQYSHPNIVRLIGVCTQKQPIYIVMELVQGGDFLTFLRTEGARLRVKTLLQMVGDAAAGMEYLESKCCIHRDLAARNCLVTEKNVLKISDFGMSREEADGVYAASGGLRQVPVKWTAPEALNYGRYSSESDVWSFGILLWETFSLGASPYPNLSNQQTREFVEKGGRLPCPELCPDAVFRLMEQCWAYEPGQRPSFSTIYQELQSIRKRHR
Sequence of Serine/threonine-protein kinase Chk2 (Homo sapiens) (O96017 whole entry): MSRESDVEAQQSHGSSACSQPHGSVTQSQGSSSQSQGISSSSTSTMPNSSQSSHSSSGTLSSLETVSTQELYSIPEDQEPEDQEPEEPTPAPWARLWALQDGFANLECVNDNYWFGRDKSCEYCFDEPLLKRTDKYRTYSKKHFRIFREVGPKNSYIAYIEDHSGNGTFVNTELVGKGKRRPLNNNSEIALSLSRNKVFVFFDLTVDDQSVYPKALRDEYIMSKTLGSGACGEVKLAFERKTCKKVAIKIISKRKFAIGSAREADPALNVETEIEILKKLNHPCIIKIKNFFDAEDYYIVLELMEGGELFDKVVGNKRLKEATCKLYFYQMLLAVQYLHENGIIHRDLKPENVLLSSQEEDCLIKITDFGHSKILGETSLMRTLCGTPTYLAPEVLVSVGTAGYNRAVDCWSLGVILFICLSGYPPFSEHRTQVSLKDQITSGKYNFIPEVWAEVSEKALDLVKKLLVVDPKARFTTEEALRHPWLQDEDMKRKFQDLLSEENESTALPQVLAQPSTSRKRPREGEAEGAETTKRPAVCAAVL
Sequence of MAP kinase-activated protein kinase 2 (Homo sapiens) (P49137 whole entry, looked up): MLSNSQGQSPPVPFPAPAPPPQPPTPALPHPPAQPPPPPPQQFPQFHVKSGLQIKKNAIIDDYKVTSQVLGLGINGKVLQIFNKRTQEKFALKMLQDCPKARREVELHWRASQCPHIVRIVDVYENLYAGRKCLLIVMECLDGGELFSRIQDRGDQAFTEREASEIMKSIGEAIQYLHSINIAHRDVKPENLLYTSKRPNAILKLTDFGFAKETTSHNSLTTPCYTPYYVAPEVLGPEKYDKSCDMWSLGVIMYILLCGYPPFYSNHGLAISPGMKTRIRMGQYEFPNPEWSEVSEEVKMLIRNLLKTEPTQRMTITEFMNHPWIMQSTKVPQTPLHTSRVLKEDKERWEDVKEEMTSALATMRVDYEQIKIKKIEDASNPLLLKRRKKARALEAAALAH
Sequence of Vascular endothelial growth factor receptor 1 (Homo sapiens) (P17948 whole entry): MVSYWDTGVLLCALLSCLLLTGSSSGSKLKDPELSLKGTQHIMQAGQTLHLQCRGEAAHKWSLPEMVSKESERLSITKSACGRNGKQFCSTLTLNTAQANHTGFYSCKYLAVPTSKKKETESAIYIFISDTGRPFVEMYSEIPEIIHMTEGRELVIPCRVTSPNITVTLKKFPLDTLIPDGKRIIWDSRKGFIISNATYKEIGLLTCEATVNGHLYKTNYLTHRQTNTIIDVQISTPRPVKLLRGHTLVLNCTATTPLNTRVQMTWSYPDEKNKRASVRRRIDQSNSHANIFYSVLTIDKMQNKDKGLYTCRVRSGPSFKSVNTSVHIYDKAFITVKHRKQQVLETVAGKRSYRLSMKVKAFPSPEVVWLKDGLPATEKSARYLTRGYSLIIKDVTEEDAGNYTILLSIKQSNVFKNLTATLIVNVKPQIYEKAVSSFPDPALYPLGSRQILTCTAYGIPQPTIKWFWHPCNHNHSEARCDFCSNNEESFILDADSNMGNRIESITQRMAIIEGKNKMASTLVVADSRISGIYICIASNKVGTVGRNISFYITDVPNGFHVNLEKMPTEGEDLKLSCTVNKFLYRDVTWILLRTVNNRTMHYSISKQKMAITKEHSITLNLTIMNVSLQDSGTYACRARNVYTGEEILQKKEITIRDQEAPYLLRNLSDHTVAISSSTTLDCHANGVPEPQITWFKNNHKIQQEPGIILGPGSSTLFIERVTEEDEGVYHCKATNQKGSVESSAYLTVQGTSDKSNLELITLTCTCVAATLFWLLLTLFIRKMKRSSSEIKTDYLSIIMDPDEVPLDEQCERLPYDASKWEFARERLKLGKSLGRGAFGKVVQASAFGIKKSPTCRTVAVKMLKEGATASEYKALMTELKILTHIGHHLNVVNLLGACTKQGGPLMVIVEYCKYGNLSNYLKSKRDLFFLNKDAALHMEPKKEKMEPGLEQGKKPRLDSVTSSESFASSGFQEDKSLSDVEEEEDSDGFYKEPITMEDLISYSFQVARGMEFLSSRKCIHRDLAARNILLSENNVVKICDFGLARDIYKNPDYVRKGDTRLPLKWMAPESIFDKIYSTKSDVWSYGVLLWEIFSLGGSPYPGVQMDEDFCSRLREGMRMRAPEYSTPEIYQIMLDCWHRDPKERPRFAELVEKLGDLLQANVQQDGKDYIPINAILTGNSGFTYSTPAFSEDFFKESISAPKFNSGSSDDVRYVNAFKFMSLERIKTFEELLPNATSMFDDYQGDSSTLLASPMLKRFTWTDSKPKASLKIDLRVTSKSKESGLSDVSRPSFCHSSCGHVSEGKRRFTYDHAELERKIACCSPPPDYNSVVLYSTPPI
Sequence of Receptor-type tyrosine-protein kinase FLT3 (Homo sapiens) (P36888 whole entry): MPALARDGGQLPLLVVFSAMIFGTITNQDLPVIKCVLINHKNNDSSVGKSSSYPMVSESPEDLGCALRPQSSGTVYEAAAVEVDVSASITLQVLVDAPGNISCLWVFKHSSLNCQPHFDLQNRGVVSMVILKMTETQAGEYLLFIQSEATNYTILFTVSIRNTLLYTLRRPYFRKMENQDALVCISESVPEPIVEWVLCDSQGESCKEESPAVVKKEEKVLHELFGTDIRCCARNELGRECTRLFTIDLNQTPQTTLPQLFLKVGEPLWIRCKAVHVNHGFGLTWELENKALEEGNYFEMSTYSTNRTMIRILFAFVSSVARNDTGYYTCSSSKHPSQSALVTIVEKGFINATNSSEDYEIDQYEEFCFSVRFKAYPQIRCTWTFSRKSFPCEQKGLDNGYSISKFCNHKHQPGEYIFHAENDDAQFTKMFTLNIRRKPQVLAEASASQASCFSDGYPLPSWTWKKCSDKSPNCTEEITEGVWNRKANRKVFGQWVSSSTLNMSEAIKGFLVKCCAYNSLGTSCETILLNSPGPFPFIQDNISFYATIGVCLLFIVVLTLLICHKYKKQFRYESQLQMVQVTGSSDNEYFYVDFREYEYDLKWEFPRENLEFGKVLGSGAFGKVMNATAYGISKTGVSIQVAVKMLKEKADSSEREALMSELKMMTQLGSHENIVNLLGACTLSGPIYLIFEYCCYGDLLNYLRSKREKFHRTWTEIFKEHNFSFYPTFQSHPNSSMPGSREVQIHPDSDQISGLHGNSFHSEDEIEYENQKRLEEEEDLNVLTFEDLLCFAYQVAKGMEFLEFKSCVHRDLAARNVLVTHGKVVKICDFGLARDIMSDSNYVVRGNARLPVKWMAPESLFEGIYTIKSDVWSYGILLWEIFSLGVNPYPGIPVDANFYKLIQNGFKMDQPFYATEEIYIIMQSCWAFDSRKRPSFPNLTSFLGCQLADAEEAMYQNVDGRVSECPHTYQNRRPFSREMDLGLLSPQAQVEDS

inhibition [1] [%] | inhibition [2] [%] | inhibition [3] [%] | inhibition [4] [%] | inhibition [5] [%] | inhibition [6] [%] | inhibition [7] [%] | inhibition [8] [%] | inhibition [9] [%] | inhibition [10] [%] | inhibition [11] [%] | inhibition [12] [%] | inhibition [13] [%] | inhibition [14] [%] | inhibition [15] [%] | inhibition [16] [%] | inhibition [17] [%] | SMILES
0 | 0 | 0 | 3 | 3 | 5 | 0 | 0 | 0 | 0 | 0 | 6 | 9 | 11 | 7 | 0 | 6 | Cc1cccc(N(C)c2cc(Nc3cccc(C(=O)N(CC(C)C)CC(C)C)c3)ncn2)c1
0 | 4 | 0 | 2 | 2 | 12 | 0 | 0 | 0 | 4 | 0 | 9 | 6 | 13 | 20 | 0 | 0 | CN(C)CC(C)(C)CNC(=O)[C@@H]1CCCN1c1nccc(Nc2ccccc2)n1
0 | 4 | 54 | 0 | 4 | 0 | 5 | 6 | 0 | 20 | 3 | 1 | 7 | 9 | 10 | 0 | 0 | Cc1cccc(Nc2nccc(Nc3cccc(C(=O)NCc4ccc(N(C)C)cc4)c3)n2)c1
1 | 0 | 11 | 5 | 2 | 20 | 0 | 4 | 0 | 16 | 0 | 6 | 10 | 6 | 0 | 0 | 4 | COc1ccc(NC(=O)Cc2ccc(Nc3cc(N(C)c4cccc(C)c4)ncn3)cc2)cn1
0 | 0 | 0 | 5 | 1 | 0 | 0 | 0 | 0 | 0 | 0 | 17 | 5 | 5 | 0 | 0 | 1 | Nc1nc(Nc2ccccc2)cc(N2CCC(C(=O)NCCc3ccccn3)CC2)n1
0 | 0 | 21 | 10 | 4 | 21 | 0 | 11 | 0 | 3 | 0 | 1 | 8 | 3 | 4 | 0 | 3 | Cc1cccc(N(C)c2cc(Nc3cccc(C(=O)NCc4ccc(N(C)C)cc4)c3)ncn2)c1
1 | 3 | 11 | 0 | 5 | 1 | 0 | 16 | 0 | 13 | 0 | 5 | 5 | 10 | 8 | 0 | 0 | Nc1nc(Nc2ccc3ncsc3c2)cc(N2CCC[C@H]2C(=O)NCCc2cccc(I)c2)n1
6 | 2 | 0 | 4 | 3 | 0 | 0 | 0 | 0 | 14 | 0 | 5 | 5 | 6 | 0 | 0 | 1 | O=C(c1nc(SCc2ccc(Cl)cc2)n2ccccc12)N1CCN(c2cc(Nc3cccc(Br)c3)ncn2)CC1
5 | 0 | 0 | 0 | 1 | 0 | 0 | 2 | 0 | 0 | 4 | 9 | 10 | 8 | 11 | 0 | 0 | O=C(CN1CCN(c2ncnc3c2CN(Cc2ccccc2)CC3)CC1)Nc1cc(F)ccc1F
27 | 0 | 99 | 79 | 88 | 39 | 17 | 91 | 16 | 86 | 0 | 24 | 75 | 18 | 97 | 34 | 13 | CN(C)CC(C)(C)CNC(=O)c1cccc(Nc2nccc(Nc3ccc4ncsc4c3)n2)c1
3 | 0 | 0 | 6 | 2 | 0 | 0 | 0 | 0 | 0 | 1 | 5 | 8 | 12 | 8 | 1 | 3 | CN(CCc1ccccn1)C(=O)[C@@H]1CCCN1c1nccc(Nc2ccccc2)n1
2 | 0 | 0 | 2 | 5 | 0 | 0 | 6 | 0 | 5 | 3 | 0 | 4 | 10 | 4 | 0 | 8 | Cc1cccc(CN2CCN(c3cc(N(C)c4cccc(C)c4)ncn3)CC2)c1
0 | 1 | 0 | 0 | 11 | 1 | 0 | 0 | 0 | 11 | 0 | 10 | 0 | 3 | 16 | 0 | 0 | CC(=O)CCCCC(=O)N1CCN(c2nccc(Oc3cccc(C)c3)n2)CC1
2 | 0 | 0 | 6 | 3 | 0 | 0 | 0 | 0 | 0 | 0 | 3 | 0 | 7 | 0 | 0 | 2 | Cc1cc(C(=O)N2CCN(c3ncnc4c3CN(Cc3ccccc3)CC4)CC2)c(C)n1C
